≈ marks a conversion by molar mass, not a printed value.
Columns and labels:
[1] = test system: Mus musculus; test: Antiinflammatory activity in mouse assessed as inhibition of carrageenan-induced increase in paw volume at 200 mg/kg administered 1 hr prior to carrageenan challenge measured after 3 hrs relative to control; format: functional
Outline: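 Mice were fasted 2 h and placed in groups of five. Controls received saline i.p. Phenylbutazone was given at 100 mg/kg i.p., curcumin at 200 mg/kg i.p., and derivatives at 200 mg/kg. After 1 h, 0.1 mL of 1% carrageenan in saline was injected subplantar into the right hind paw. Paw volume was followed by plethysmometer for 3 h, and % inhibition was calculated as (Vc − Vt)/Vc × 100.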

[2] = test system: HCT-116; test: Cytotoxicity against human HCT116 cells after 24 hrs by MTT assay; format: functional, cell-based
Outline: (§1)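 The MTT assay seeded 5 × 10⁴ cells per well and grew them 24 h in RPMI 1640 with compound at 2.5–200 µM. Medium without cells was the blank and adriamycin the positive control. MTT was added for 4 h at 37 °C, formazan was solubilised, and absorbance was read at 570 nm. IC50 is the concentration that cuts viability 50% against untreated cells.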

[3] = test system: QG-56; test: Cytotoxicity against human QG56 cells after 24 hrs by MTT assay; format: functional, cell-based; outline: as §1
[4] = test system: HeLa; test: Cytotoxicity against human HeLa cells after 24 hrs by MTT assay; format: functional, cell-based; outline: as §1
[5] = test system: HepG2; test: Cytotoxicity against human HepG2 cells after 24 hrs by MTT assay; format: functional, cell-based; outline: as §1
[6] = test system: Trichoderma viride; test: Antifungal activity against Trichoderma viride MTCC 1107 after 48 hrs; format: functional; settings: MTCC 1107, 48 h
[7] = test system: Trichoderma viride; test: Antifungal activity against Trichoderma viride MTCC 1107 assessed as zone of inhibition at 20 uM after 48 hrs by disc diffusion method; format: functional; settings: MTCC 1107, 48 h, read-out: IZ
Outline: (§2)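 Spores from 4-day potato dextrose agar cultures, suspended in sterile water at 1.5 × 10⁵ CFU/mL. 0.2 mL was spread on potato dextrose agar. 5 mm filter-paper discs soaked with test compound were laid on the lawn. Incubation was 48 h at 28 °C, then the inhibition zone was measured in mm. Fluconazole was the positive control and acetone the negative control.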

[8] = test system: Trichoderma viride; test: Antifungal activity against Trichoderma viride MTCC 1107 assessed as zone of inhibition at 40 uM after 48 hrs by disc diffusion method; format: functional; settings: MTCC 1107, 48 h, read-out: IZ; outline: as §2
[9] = test system: Trichoderma viride; test: Antifungal activity against Trichoderma viride MTCC 1107 assessed as zone of inhibition at 80 uM after 48 hrs by disc diffusion method; format: functional; settings: MTCC 1107, 48 h, read-out: IZ; outline: as §2
[10] = test system: Curvularia lunata; test: Antifungal activity against Curvularia lunata MTCC 581 after 48 hrs; format: functional; settings: MTCC 581, 48 h
[11] = test system: Curvularia lunata; test: Antifungal activity against Curvularia lunata MTCC 581 assessed as zone of inhibition at 20 uM after 48 hrs by disc diffusion method; format: functional; settings: MTCC 581, 48 h, read-out: IZ; outline: as §2
[12] = test system: Curvularia lunata; test: Antifungal activity against Curvularia lunata MTCC 581 assessed as zone of inhibition at 40 uM after 48 hrs by disc diffusion method; format: functional; settings: MTCC 581, 48 h, read-out: IZ; outline: as §2
[13] = test system: Aspergillus flavus; test: Antifungal activity against Aspergillus flavus MTCC 1021 after 48 hrs; format: functional; settings: MTCC 1021, 48 h
[14] = test system: Curvularia lunata; test: Antifungal activity against Curvularia lunata MTCC 581 assessed as zone of inhibition at 80 uM after 48 hrs by disc diffusion method; format: functional; settings: MTCC 581, 48 h, read-out: IZ; outline: as §2
[15] = test system: Aspergillus flavus; test: Antifungal activity against Aspergillus flavus MTCC 1021 assessed as zone of inhibition at 20 uM after 48 hrs by disc diffusion method; format: functional; settings: MTCC 1021, 48 h, read-out: IZ; outline: as §2
[16] = test system: Aspergillus flavus; test: Antifungal activity against Aspergillus flavus MTCC 1021 assessed as zone of inhibition at 40 uM after 48 hrs by disc diffusion method; format: functional; settings: MTCC 1021, 48 h, read-out: IZ; outline: as §2
[17] = test system: Aspergillus flavus; test: Antifungal activity against Aspergillus flavus MTCC 1021 assessed as zone of inhibition at 80 uM after 48 hrs by disc diffusion method; format: functional; settings: MTCC 1021, 48 h, read-out: IZ; outline: as §2
[18] = test system: Aspergillus niger; test: Antifungal activity against Aspergillus niger MTCC 1108 after 48 hrs; format: functional; settings: MTCC 1108, 48 h
[19] = test system: Aspergillus niger; test: Antifungal activity against Aspergillus niger MTCC 1108 assessed as zone of inhibition at 20 uM after 48 hrs by disc diffusion method; format: functional; settings: MTCC 1108, 48 h, read-out: IZ; outline: as §2
[20] = test system: Aspergillus niger; test: Antifungal activity against Aspergillus niger MTCC 1108 assessed as zone of inhibition at 40 uM after 48 hrs by disc diffusion method; format: functional; settings: MTCC 1108, 48 h, read-out: IZ; outline: as §2
[21] = test system: Aspergillus niger; test: Antifungal activity against Aspergillus niger MTCC 1108 assessed as zone of inhibition at 80 uM after 48 hrs by disc diffusion method; format: functional; settings: MTCC 1108, 48 h, read-out: IZ; outline: as §2
[22] = test system: Escherichia coli; test: Antimicrobial activity against Escherichia coli ATCC 35218 after 24 hrs by broth micro serial dilution method; format: functional; settings: ATCC 35218, 24 h
Outline: (§3)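 This was broth microdilution in autoclaved Mueller-Hinton broth. 150 µL of compound per well was serially diluted […], and 50 µL of test organism was added. Plates were incubated 24 h at 37 °C and optical density was read.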

[23] = test system: Escherichia coli; test: Antimicrobial activity against Escherichia coli ATCC 35218 assessed as diameter of inhibition zone at 20 uM after 24 hrs by Kirby -Baur disc diffusion method; format: functional; settings: ATCC 35218, 24 h, read-out: DIZ
Outline: (§4)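 Kirby-Bauer disc diffusion was used. Acetone stocks (160 µM) were serially doubled down to 80, 40 and 20 µM. 4 µL of each went onto 5 mm sterile paper discs, which were dried 30 min at 50 °C. Inoculum was 1.5 × 10⁸ CFU/mL diluted to 3 × 10² CFU/mL, and 50 µL was spread on Mueller-Hinton agar. After 24 h at 37 °C the inhibition-zone diameter was measured. Ciprofloxacin served as positive control.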

[24] = test system: Escherichia coli; test: Antimicrobial activity against Escherichia coli ATCC 35218 assessed as diameter of inhibition zone at 40 uM after 24 hrs by Kirby -Baur disc diffusion method; format: functional; settings: ATCC 35218, 24 h, read-out: DIZ; outline: as §4
[25] = test system: Escherichia coli; test: Antimicrobial activity against Escherichia coli ATCC 35218 assessed as diameter of inhibition zone at 80 uM after 24 hrs by Kirby -Baur disc diffusion method; format: functional; settings: ATCC 35218, 24 h, read-out: DIZ; outline: as §4
[26] = test system: Pseudomonas aeruginosa; test: Antimicrobial activity against Pseudomonas aeruginosa ATCC 15499 after 24 hrs by broth micro serial dilution method; format: functional; settings: ATCC 15499, 24 h; outline: as §3
[27] = test system: Pseudomonas aeruginosa; test: Antimicrobial activity against Pseudomonas aeruginosa ATCC 15499 assessed as diameter of inhibition zone at 20 uM after 24 hrs by Kirby -Baur disc diffusion method; format: functional; settings: ATCC 15499, 24 h, read-out: DIZ; outline: as §4
[28] = test system: Pseudomonas aeruginosa; test: Antimicrobial activity against Pseudomonas aeruginosa ATCC 15499 assessed as diameter of inhibition zone at 40 uM after 24 hrs by Kirby -Baur disc diffusion method; format: functional; settings: ATCC 15499, 24 h, read-out: DIZ; outline: as §4
[29] = test system: Pseudomonas aeruginosa; test: Antimicrobial activity against Pseudomonas aeruginosa ATCC 15499 assessed as diameter of inhibition zone at 80 uM after 24 hrs by Kirby -Baur disc diffusion method; format: functional; settings: ATCC 15499, 24 h, read-out: DIZ; outline: as §4
[30] = test system: Salmonella typhi; test: Antimicrobial activity against Salmonella typhi ATCC 23564 after 24 hrs by broth micro serial dilution method; format: functional, Salmonella enterica subsp. enterica serovar Typhi; settings: Salmonella enterica, ATCC 23564, 24 h
[31] = test system: Salmonella typhi; test: Antimicrobial activity against Salmonella typhi ATCC 23564 assessed as diameter of inhibition zone at 20 uM after 24 hrs by Kirby -Baur disc diffusion method; format: functional, Salmonella enterica subsp. enterica serovar Typhi; settings: Salmonella enterica, ATCC 23564, 24 h; read-out: DIZ
[32] = test system: Salmonella typhi; test: Antimicrobial activity against Salmonella typhi ATCC 23564 assessed as diameter of inhibition zone at 40 uM after 24 hrs by Kirby -Baur disc diffusion method; format: functional, Salmonella enterica subsp. enterica serovar Typhi; settings: Salmonella enterica, ATCC 23564, 24 h; read-out: DIZ
[33] = test system: Salmonella typhi; test: Antimicrobial activity against Salmonella typhi ATCC 23564 assessed as diameter of inhibition zone at 80 uM after 24 hrs by Kirby -Baur disc diffusion method; format: functional, Salmonella enterica subsp. enterica serovar Typhi; settings: Salmonella enterica, ATCC 23564, 24 h; read-out: DIZ
[34] = test system: Bacillus cereus; test: Antimicrobial activity against Bacillus cereus MTCC 7350 after 24 hrs by broth micro serial dilution method; format: functional; settings: MTCC 7350, 24 h; outline: as §3
[35] = test system: Bacillus cereus; test: Antimicrobial activity against Bacillus cereus MTCC 7350 assessed as diameter of inhibition zone at 20 uM after 24 hrs by Kirby -Baur disc diffusion method; format: functional; settings: MTCC 7350, 24 h, read-out: DIZ; outline: as §4
[36] = test system: Bacillus cereus; test: Antimicrobial activity against Bacillus cereus MTCC 7350 assessed as diameter of inhibition zone at 40 uM after 24 hrs by Kirby -Baur disc diffusion method; format: functional; settings: MTCC 7350, 24 h, read-out: DIZ; outline: as §4
[37] = test system: Bacillus cereus; test: Antimicrobial activity against Bacillus cereus MTCC 7350 assessed as diameter of inhibition zone at 80 uM after 24 hrs by Kirby -Baur disc diffusion method; format: functional; settings: MTCC 7350, 24 h, read-out: DIZ; outline: as §4
[38] = test system: Staphylococcus aureus; test: Antimicrobial activity against Staphylococcus aureus ATCC 11632 after 24 hrs by broth micro serial dilution method; format: functional; settings: ATCC 11632, 24 h; outline: as §3
[39] = test system: Staphylococcus aureus; test: Antimicrobial activity against Staphylococcus aureus ATCC 11632 assessed as diameter of inhibition zone at 20 uM after 24 hrs by Kirby -Baur disc diffusion method; format: functional; settings: ATCC 11632, 24 h, read-out: DIZ; outline: as §4
[40] = test system: Staphylococcus aureus; test: Antimicrobial activity against Staphylococcus aureus ATCC 11632 assessed as diameter of inhibition zone at 40 uM after 24 hrs by Kirby -Baur disc diffusion method; format: functional; settings: ATCC 11632, 24 h, read-out: DIZ; outline: as §4
[41] = test system: Staphylococcus aureus; test: Antimicrobial activity against Staphylococcus aureus ATCC 11632 assessed as diameter of inhibition zone at 80 uM after 24 hrs by Kirby -Baur disc diffusion method; format: functional; settings: ATCC 11632, 24 h, read-out: DIZ; outline: as §4

COc1ccc(NS(=O)(=O)c2ccc(/N=C(\C=C\c3ccc(O)c(OC)c3)CC(/C=C/c3ccc(O)c(OC)c3)=N/c3ccc(S(=O)(=O)Nc4ccc(OC)nn4)cc3)cc2)nn1
inhibition in vivo at 200 mg/kg [1]: 33.8%
IC50 [2]: 25 µM
IC50 [3]: 50 µM
IC50 [4]: 50 µM
IC50 [5]: 50 µM
MIC [6]: 20 µM (≈ 17.9 µg/mL)
zone of inhibition at 20 µM [7]: 12 mm
zone of inhibition at 40 µM [8]: 16 mm
zone of inhibition at 80 µM [9]: 19 mm
MIC [10]: 20 µM (≈ 17.9 µg/mL)
zone of inhibition at 20 µM [11]: 12 mm
zone of inhibition at 40 µM [12]: 15 mm
MIC [13]: 80 µM (≈ 71.4 µg/mL)
zone of inhibition at 80 µM [14]: 18 mm
zone of inhibition at 20 µM [15]: 9 mm
zone of inhibition at 40 µM [16]: 11 mm
zone of inhibition at 80 µM [17]: 13 mm
MIC [18]: 40 µM (≈ 35.7 µg/mL)
zone of inhibition at 20 µM [19]: 8 mm
zone of inhibition at 40 µM [20]: 10 mm
zone of inhibition at 80 µM [21]: 12 mm
MIC [22]: 40 µM (≈ 35.7 µg/mL)
zone of inhibition at 20 µM [23]: 14 mm
zone of inhibition at 40 µM [24]: 17 mm
zone of inhibition at 80 µM [25]: 19 mm
MIC [26]: 40 µM (≈ 35.7 µg/mL)
zone of inhibition at 20 µM [27]: 12 mm
zone of inhibition at 40 µM [28]: 19 mm
zone of inhibition at 80 µM [29]: 22 mm
MIC [30]: 40 µM (≈ 35.7 µg/mL)
zone of inhibition at 20 µM [31]: 14 mm
zone of inhibition at 40 µM [32]: 19 mm
zone of inhibition at 80 µM [33]: 21 mm
MIC [34]: 40 µM (≈ 35.7 µg/mL)
zone of inhibition at 20 µM [35]: 13 mm
zone of inhibition at 40 µM [36]: 17 mm
zone of inhibition at 80 µM [37]: 22 mm
MIC [38]: 40 µM (≈ 35.7 µg/mL)
zone of inhibition at 20 µM [39]: 11 mm
zone of inhibition at 40 µM [40]: 19 mm
zone of inhibition at 80 µM [41]: 21 mm
